Values belong to the compound of their own block, whether it stands above or below them.
Columns and labels:
Rattus norvegicus [1] = experiment: Antiinflammatory efficacy is measured by the weight gain in rats during the 3 week adjuvant arthritis test at 0.08 mM/kg (32.3 mg); assay type: functional
In short: (§1)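 Rats were adjuvant-injected (M. butyricum in mineral oil, one hind paw) or given a mineral-oil placebo. They were dosed by gavage daily for 21 days from the injection day, with vehicle only for both control groups, then weighed at the end. Weight gain % = (treated − adjuvant control)/(negative control − adjuvant control) × 100.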

Rattus norvegicus [2] = experiment: Antiinflammatory efficacy is measured by the weight gain in rats during the 3 week adjuvant arthritis test at 0.02 mM/kg (8.07 mg); assay type: functional; in short: as §1
Rattus norvegicus [3] = species: Rattus norvegicus; experiment: Effective Dose 50 is the amount of material required to produce effect in 50% of an animal population; assay type: functional
Rattus norvegicus [4] = experiment: The percent inhibition was calculated from the average differences in hind paw volume between the adjuvant injected controls and the adjuvant-injected medicated rats at 0.08 mmol/kg; 80-89; assay type: functional
Rattus norvegicus [5] = experiment: Ulcerogenicity was measured in intestine during the 3 week adjuvant arthritis test, no of animals with ulcers out of 15 animals tested at 0.08 mM/kg (32.3 mg) was reported; assay type: functional
In short: (§2)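 In the 21-day adjuvant arthritis model, male Sprague-Dawley rats (200–230 g) received an M. butyricum mineral-oil suspension into one hind paw. They were dosed daily by gavage from the day of injection. At the end of the study the rats were killed, and the small intestines were examined for ulcers. Results are given as the number of ulcerated animals over the number tested.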

Rattus norvegicus [6] = experiment: Ulcerogenicity was measured in intestine during the 3 week adjuvant arthritis test, no of animals with ulcers out of 4 animals tested at 0.02 mM/kg (8.07 mg) was reported; assay type: functional; in short: as §2
Rattus norvegicus [7] = experiment: Antiinflammatory efficacy is measured by the weight gain in rats during the 3 week adjuvant arthritis test at 0.005 mM/kg (2.02 mg); assay type: functional; in short: as §1
Rattus norvegicus [8] = experiment: Ulcerogenicity was measured in intestine during the 3 week adjuvant arthritis test, no of animals with ulcers out of tested animals at 0.16 mM/kg (64.6 mg) was reported; Toxic; assay type: functional, organism-based
In short: (§3)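 Male Sprague-Dawley rats (200–230 g) were injected in the plantar tissue of one hind paw with 0.1 mL of 0.6% M. butyricum suspension in heavy mineral oil. Daily oral gavage began on the day of adjuvant injection and ran for the 21 days, with drug suspended in 1% gum tragacanth or a corn oil-water emulsion. At the end the rats were sacrificed and the small intestine and stomach were examined for ulcers. Results are given as animals with ulcers/animals tested.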

Rattus norvegicus [9] = experiment: Antiinflammatory efficacy is measured by the percent inhibition of paw volume during the 3 week adjuvant arthritis test at 0.02 mM/kg (8.07 mg); assay type: functional
In short: (§4)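 Male Sprague-Dawley rats (200–230 g) were used in groups of eight. Each received 0.1 mL of 0.6% M. butyricum in heavy mineral oil into the plantar tissue of one hind paw. Daily oral gavage in 1% gum tragacanth or corn oil-water emulsion began on the injection day and ran 21 days. Total hind paw volume was measured by mercury displacement, and inhibition was taken versus vehicle-treated adjuvant controls.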

Rattus norvegicus [10] = experiment: Antiinflammatory efficacy is measured by the percent inhibition of paw volume during the 3 week adjuvant arthritis test at 0.08 mM/kg (32.3 mg); assay type: functional; in short: as §4
Rattus norvegicus [11] = experiment: Potency relative to phenylbutazone at 0.005 mM/kg; assay type: functional
Mus musculus = species: Mus musculus; experiment: Effective Dose 50 is the amount of material required to elicit analgesic effect in 50% of an animal population
Rattus norvegicus [12] = experiment: The mean increase in paw volume was compared between drug treated groups and placebo to calculate the percent inhibition in rats at 0.02 mmol/kg by carrageenan Edema Assay; 30-39; assay type: functional; conditions: for inhibition in vivo at 20 µmol/kg: Rattus norvegicus
Rattus norvegicus [13] = experiment: Ulcerogenicity was measured in stomach during the 3 week adjuvant arthritis test, no of animals with ulcers out of 4 animals tested at 0.02 mM/kg (8.07 mg) was reported; assay type: functional; in short: as §3
Rattus norvegicus [14] = experiment: Antiinflammatory efficacy is measured by the percent inhibition of paw volume during the 3 week adjuvant arthritis test at 0.005 mM/kg (2.02 mg); assay type: functional; in short: as §4
Rattus norvegicus [15] = experiment: Ulcerogenicity was measured in stomach during the 3 week adjuvant arthritis test, no of animals with ulcers out of 15 animals tested at 0.08 mM/kg (32.3 mg) was reported; assay type: functional; in short: as §3
Rattus norvegicus [16] = experiment: The mean increase in paw volume was compared between drug treated groups and placebo to calculate the percent inhibition in rats at 0.08 mmol/kg by carrageenan Edema Assay; 50-59; assay type: functional
Rattus norvegicus [17] = experiment: The percent inhibition was calculated from the average differences in hind paw volume between the adjuvant injected controls and the adjuvant-injected medicated rats at 0.08 mmol/kg; 50-59; assay type: functional
Rattus norvegicus [18] = experiment: The mean increase in paw volume was compared between drug treated groups and placebo to calculate the percent inhibition in rats at 0.02 mmol/kg by carrageenan Edema Assay; 0-19; assay type: functional
Rattus norvegicus [19] = experiment: Ulcerogenicity was measured in stomach during the 3 week adjuvant arthritis test, no of animals with ulcers out of 8 animals tested at 0.16 mM/kg (58.2 mg) was reported; assay type: functional; in short: as §3
Rattus norvegicus [20] = experiment: Antiinflammatory efficacy is measured by the weight gain in rats during the 3 week adjuvant arthritis test at 0.16 mM/kg (58.2 mg); assay type: functional; in short: as §1
Rattus norvegicus [21] = experiment: Ulcerogenicity was measured in intestine during the 3 week adjuvant arthritis test, no of animals with ulcers out of 8 animals tested at 0.08 mM/kg (29.1 mg) was reported; assay type: functional; in short: as §2
Rattus norvegicus [22] = experiment: Antiinflammatory efficacy is measured by the percent inhibition of paw volume during the 3 week adjuvant arthritis test at 0.005 mM/kg (1.82 mg); assay type: functional; in short: as §4
Rattus norvegicus [23] = experiment: Ulcerogenicity was measured in stomach during the 3 week adjuvant arthritis test, no of animals with ulcers out of 8 animals tested at 0.08 mM/kg (29.1 mg) was reported; assay type: functional; in short: as §3
Rattus norvegicus [24] = experiment: Antiinflammatory efficacy is measured by the percent inhibition of paw volume during the 3 week adjuvant arthritis test at 0.02 mM/kg (7.28 mg); assay type: functional; in short: as §4
Rattus norvegicus [25] = experiment: Antiinflammatory efficacy is measured by the weight gain in rats during the 3 week adjuvant arthritis test at 0.02 mM/kg (7.28 mg); assay type: functional; in short: as §1
Rattus norvegicus [26] = species: Rattus norvegicus; experiment: Effective Dose 50 is the amount of material required to elicit inflammatory effect in 50% of an animal population; assay type: functional
In short: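 In the 21-day adjuvant arthritis test in male Sprague-Dawley rats, daily gavage started on the day of M. butyricum injection. At the end, total hind paw volume was measured by mercury displacement. ED50 is the dose giving 50% inhibition of total hind paw volume change.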

[27] = target: prostaglandin synthetase (Bos taurus); experiment: Inhibitory concentration against prostaglandin synthetase from bull seminal vesicles
Rattus norvegicus [28] = experiment: Ulcerogenicity was measured in stomach during the 3 week adjuvant arthritis test, no of animals with ulcers out of 7 animals tested at 0.32 mM/kg (116.4 mg) was reported; assay type: functional; in short: as §3
Rattus norvegicus [29] = experiment: Antiinflammatory efficacy is measured by the weight gain in rats during the 3 week adjuvant arthritis test at 0.32 mM/kg (116.4 mg); assay type: functional
In short: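 Male Sprague-Dawley rats (200–230 g), eight per group, received 0.1 mL of 0.6% M. butyricum in heavy mineral oil (negative controls: mineral oil) into one hind-paw plantar tissue. Daily gavage in 1% gum tragacanth or corn oil-water emulsion began on the injection day, for 21 days. Weight gain is expressed as (treated − adjuvant control)/(negative control − adjuvant control) × 100.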

Rattus norvegicus [30] = experiment: The percent inhibition was calculated from the average differences in hind paw volume between the adjuvant injected controls and the adjuvant-injected medicated rats at 0.08 mmol/kg; 60-69; assay type: functional
Rattus norvegicus [31] = experiment: Antiinflammatory efficacy is measured by the weight gain in rats during the 3 week adjuvant arthritis test at 0.08 mM/kg (29.1 mg); assay type: functional; in short: as §1
Rattus norvegicus [32] = experiment: Antiinflammatory efficacy is measured by the weight gain in rats during the 3 week adjuvant arthritis test at 0.005 mM/kg (1.82 mg); assay type: functional; in short: as §1
Rattus norvegicus [33] = experiment: Ulcerogenicity was measured in intestine during the 3 week adjuvant arthritis test.(animals with ulcers/animals in test) at 0.16 mM/kg (58.2 mg); 4/8; assay type: functional; in short: as §3
Rattus norvegicus [34] = experiment: Ulcerogenicity was measured in intestine during the 3 week adjuvant arthritis test, no of animals with ulcers out of 7 animals tested at 0.32 mM/kg (116.4 mg) was reported; assay type: functional; in short: as §2
Rattus norvegicus [35] = experiment: Antiinflammatory efficacy is measured by the percent inhibition of paw volume during the 3 week adjuvant arthritis test at 0.08 mM/kg (29.1 mg); assay type: functional; in short: as §4
Rattus norvegicus [36] = species: Rattus norvegicus; experiment: Compound was evaluated for highest non-ulcerogenic dose (less than 50% ulcer incidence); assay type: functional; conditions: read-out: ED50
In short: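 Taken from the 21-day adjuvant arthritis test in male Sprague-Dawley rats dosed orally each day from the day of adjuvant injection. Small intestines and stomachs were examined for ulceration at the end. The value is the highest dose giving less than 50% ulcer incidence.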

Rattus norvegicus [37] = experiment: Ulcerogenicity was measured in stomach during the 3 week adjuvant arthritis test, no of animals with ulcers out of 8 animals tested at 0.16 mM/kg (49.4 mg) was reported.; assay type: functional; in short: as §3
Rattus norvegicus [38] = experiment: Potency relative to phenylbutazone at 0.08 mM/kg; assay type: functional
Rattus norvegicus [39] = experiment: Antiinflammatory efficacy is measured by the weight gain in rats during the 3 week adjuvant arthritis test at 0.08 mM/kg(24.7 mg); assay type: functional; in short: as §1
Rattus norvegicus [40] = experiment: Antiinflammatory efficacy is measured by the percent inhibition of paw volume during the 3 week adjuvant arthritis test at 0.08 mM/kg(24.7 mg); assay type: functional; in short: as §4
Rattus norvegicus [41] = experiment: Ulcerogenicity was measured in intestine during the 3 week adjuvant arthritis test, no of animals with ulcers out of 8 animals tested at 0.08 mM/kg (24.7 mg) was reported; assay type: functional; in short: as §2
Rattus norvegicus [42] = experiment: Ulcerogenicity was measured in intestine during the 3 week adjuvant arthritis test, no of animals with ulcers out of 8 animals tested at 0.16 mM/kg (49.4 mg) was reported.; assay type: functional; in short: as §3
Rattus norvegicus [43] = experiment: Ulcerogenicity was measured in stomach during the 3 week adjuvant arthritis test, no of animals with ulcers out of 8 animals tested at 0.08 mM/kg (24.7 mg) was reported; assay type: functional; in short: as §3

Compound: CC(CN1CCCCC1CC1CCCCC1)c1cccc(C(=O)c2ccccc2)c1 (stereo not drawn)
Weight gain (Rattus norvegicus [1]): 82% | Weight gain (Rattus norvegicus [2]): 55% | ED50 (Rattus norvegicus [3]): 3 µmol/kg | inhibition in vivo at 80 µmol/kg (Rattus norvegicus [4]): 80% | Ulcerogenic index (Rattus norvegicus [5]): 4 | Ulcerogenic index (Rattus norvegicus [6]): 1 | Weight gain (Rattus norvegicus [7]): 27% | Ulcerogenic index (Rattus norvegicus [8]): Toxic | Inhibition (Rattus norvegicus [9]): 79% | Inhibition (Rattus norvegicus [10]): 90% | Relative potency (Rattus norvegicus [11]): 8.7% | ED50 (Mus musculus): 55 mg/kg | inhibition in vivo at 20 µmol/kg (Rattus norvegicus [12]): 30% | Ulcerogenic index (Rattus norvegicus [13]): 0 | Inhibition (Rattus norvegicus [14]): 56% | Ulcerogenic index (Rattus norvegicus [15]): 1

Compound: CC(CN1C(C)CCCC1C)c1cccc(C(=O)c2ccccc2)c1 (stereo not drawn)
inhibition in vivo at 80 µmol/kg (Rattus norvegicus [16]): 50%

Compound: CC1CCCC(C)N1CCc1cccc(C(O)c2ccccc2)c1 (stereo not drawn)
inhibition in vivo at 80 µmol/kg (Rattus norvegicus [17]): 50% | inhibition in vivo at 20 µmol/kg (Rattus norvegicus [18]): 0%

IC50 [27]: 10 µM
Compound: CC(CN1CCOCC1)c1cccc(C(=O)c2ccccc2)c1.Cl (stereo not drawn)
Ulcerogenic index (Rattus norvegicus [19]): 2 | Weight gain (Rattus norvegicus [20]): 70% | Ulcerogenic index (Rattus norvegicus [21]): 5 | Inhibition (Rattus norvegicus [22]): 49% | Ulcerogenic index (Rattus norvegicus [23]): 0 | Inhibition (Rattus norvegicus [24]): 72% | Weight gain (Rattus norvegicus [25]): 10% | ED50 (Rattus norvegicus [26]): 5 µmol/kg | Ulcerogenic index (Rattus norvegicus [28]): 1 | Weight gain (Rattus norvegicus [29]): 46% | Inhibition (Rattus norvegicus [30]): 60% | ED50 (Mus musculus): 8.4 mg/kg | Weight gain (Rattus norvegicus [31]): 43% | Weight gain (Rattus norvegicus [32]): 2% | Ulcerogenic index (Rattus norvegicus [33]): 4 | Inhibition (Rattus norvegicus [12]): 30% | Ulcerogenic index (Rattus norvegicus [34]): 7 | Inhibition (Rattus norvegicus [35]): 89%

Compound: CC(CN1CCOCC1)c1cccc(C(=O)c2ccccc2)c1 (stereo not drawn)
highest non-ulcerogenic dose (Rattus norvegicus [36]): 8 µmol/kg | Ulcerogenic index (Rattus norvegicus [37]): 1 | Relative potency (Rattus norvegicus [38]): 8.6% | inhibition in vivo at 80 µmol/kg (Rattus norvegicus [30]; Rattus norvegicus): 80% | Weight gain (Rattus norvegicus [39]): 66% | Inhibition (Rattus norvegicus [40]): 82% | Ulcerogenic index (Rattus norvegicus [41]): 1 | inhibition in vivo at 20 µmol/kg (Rattus norvegicus [12]): 30% | Ulcerogenic index (Rattus norvegicus [42]): 3 | Ulcerogenic index (Rattus norvegicus [43]): 0

Reference: ChEMBL document CHEMBL1122782, “Bulky amine analogues of ketoprofen: potent antiinflammatory agents” (J Med Chem, 1984)
